From ChEMBL document CHEMBL1121913, “Inactivation of liver alcohol dehydrogenases and inhibition of ethanol metabolism by ambivalent active-site-directed reagents” (J Med Chem, 1981)

Assays:
[1] = The compound was tested for the ability to inactivate rat liver alcohol dehydrogenase in the absence of NAD+K
Summary of the method: (§1)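 Rat liver enzyme purified 15-fold ((NH₄)₂SO₄ 35–75%, DEAE-cellulose). Inactivation with 0.2 mM reagent, 0.1 M pyrophosphate buffer pH 8, 25 °C, enzyme near 0.2 mg/mL; NAD⁺ preincubated 1 min with enzyme before reagent addition. Apparent second-order constants computed on assumption of first-order dependence on reagent.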

[2] = The compound was tested for the ability to inactivate mouse liver alcohol dehydrogenase in the absence of NAD+K
Summary of the method: (§2)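 Mouse liver ADH, fourfold purified ((NH₄)₂SO₄ 45–65% cut, DEAE-cellulose), incubated at about 0.2 mg/mL with 0.2 mM reagent in 0.1 M Na₂P₂O₇ pH 8, 25 °C; coenzyme, when present, added 1 min before inactivator. Apparent second-order rate constant derived assuming reaction first order in reagent.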

[3] = The compound was tested for the ability to inactivate rat liver alcohol dehydrogenase in the presence of 1 mM NAD+K; summary of the method: as §1
[4] = biological target: T1, Alcohol dehydrogenase (Equus caballus) (UniProt P00327+P00328); assay: The compound was tested for the ability to inactivate horse liver alcohol dehydrogenase in the presence of 1 mM NAD+k
[5] = biological target: T1, Alcohol dehydrogenase (Equus caballus); assay: The compound was tested for the ability to inactivate horse liver alcohol dehydrogenase in the absence of NAD+k
[6] = biological target: T2, Alcohol dehydrogenase (Homo sapiens) (UniProt P07327+P08319+P00325+P00326+P40394+P11766+P28332); assay: The compound was tested for the ability to inactivate human liver alcohol dehydrogenase in the absence of NAD+K
Summary of the method: (§3)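 Human liver ADH, purified on carboxymethyl- and DEAE-cellulose plus (NH₄)₂SO₄ (60%) with 5% ethanol throughout, ethanol dialysed out. Inactivation at 25 °C in 0.1 M Na₂P₂O₇, pH 8, enzyme about 0.2 mg/mL, 0.2 mM reagent; NAD⁺ added 1 min before reagent where used. Apparent second-order constant calculated assuming first order in reagent.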

[7] = The compound was tested for the ability to inactivate mouse liver alcohol dehydrogenase in the presence of 1 mM NAD+K; summary of the method: as §2
[8] = biological target: T2, Alcohol dehydrogenase (Homo sapiens); assay: The compound was tested for the ability to inactivate human liver alcohol dehydrogenase in the presence of 1 mM NAD+k; summary of the method: as §3
[9] = biological target: T1, Alcohol dehydrogenase (Equus caballus); assay: The compound was tested for the ability to inactivate horse liver alcohol dehydrogenase in the presence of 1 mM NAD+K
[10] = biological target: T1, Alcohol dehydrogenase (Equus caballus); assay: (§4) The compound was tested for the ability to inactivate horse liver alcohol dehydrogenase in the presence of 0.2 mM NAD+K
[11] = Percent inhibition of Alcohol dehydrogenase activity in mice liver at dose 0.13 mmol/kg; format: tissue-based
Summary of the method: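 Male Swiss-Webster mice (20–25 g), fed, given one ip dose of reagent suspended in sterile 0.9% saline, then ethanol 3 g/kg ip (40% w/v in saline) 22–24 h later. Liver removed once blood ethanol approached zero, chilled, homogenized, clarified by centrifugation. ADH activity taken as initial-velocity difference, ethanol/NAD⁺ assay minus same assay with 10 mM pyrazole, per mg protein. Four or five mice per group.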

[12] = (§5) Percent inhibition of Alcohol dehydrogenase activity in rat liver at dose 0.13 mmol/kg; format: tissue-based
Summary of the method: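 Male Sprague-Dawley rats (160–200 g), two per experiment; compound suspended in sterile 0.9% saline, single i.p. dose 22–24 h before i.p. ethanol 2 g/kg (40% w/v in saline). Tail-vein blood ethanol by GC (1-propanol internal standard); elimination rate = β slope × dose/extrapolated zero-time level. Liver ADH afterwards: homogenate activity with ethanol/NAD⁺ minus 10 mM pyrazole control, per mg protein.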

[13] = biological target: T1, Alcohol dehydrogenase (Equus caballus); assay: The compound was tested for the ability to inactivate horse liver alcohol dehydrogenase in the presence of 1 mM NAD+(K
[14] = system: Mus musculus; assay: (§6) Percent inhibition of rate of ethanol metabolism in mice at dose 0.13 mmol/kg; format: functional
Summary of the method: (§7)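 Mice (male Swiss-Webster, fed) dosed ip with reagent in saline 22–24 h before ethanol 3 g/kg ip. Tail-vein blood (5 µL) deproteinized with Ba(OH)₂/ZnSO₄, 1-propanol internal standard, analyzed by GC with flame-ionization detection. Elimination slope fitted excluding absorption (1–2 h), multiplied by r (dose / theoretical zero-time blood level) to give metabolic rate. Four or five mice per group.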

[15] = biological target: T1, Alcohol dehydrogenase (Equus caballus); assay: The compound was tested for the ability to inactivate horse liver alcohol dehydrogenase in the absence of NAD+(K
[16] = Toxic effect in rats; format: toxicity, organism-based; conditions: rat, in vivo
Summary of the method: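 Male Sprague-Dawley rats (160–200 g), two per dose; single i.p. dose of compound suspended in sterile 0.9% saline. Acute lethality scored over 24 h after dosing.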

[17] = as §4
[18] = system: Rattus norvegicus; assay: Percent inhibition of rate of ethanol metabolism in rats at dose 0.13 mmol/kg; format: functional
Summary of the method: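 Rats (male Sprague-Dawley, fed) pretreated ip with reagent suspended in saline 22–24 h before ethanol 2 g/kg ip. Serial 5 µL tail-vein samples, Ba(OH)₂/ZnSO₄ deproteinization with 1-propanol internal standard, GC-FID. Metabolic rate = blood-ethanol decline slope × ratio of dose to extrapolated zero-time blood level. Two rats per experiment.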

[19] = biological target: T2, Alcohol dehydrogenase (Homo sapiens); assay: The compound was tested for the ability to inactivate human liver alcohol dehydrogenase in the presence of 1 mM NAD+K; summary of the method: as §3
[20] = system: Mus musculus; assay: Percent inhibition of recovery of rotarod performance in mice at dose 0.13 mmol/kg; format: functional
Summary of the method: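 Mice trained to hang on a 2-cm rod rotating at 7 rpm, two 15-min periods. Reagent given ip 22 h before ethanol 3 g/kg; five mice per dose, five vehicle controls. Impairment = 100(15 − minutes on rod)/15, probit-transformed; t1/2 for regaining 50% performance by regression. Inhibition = [t1/2(treated) − t1/2(control)]/t1/2(treated).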

[21] = Toxic effect in mice; format: toxicity, organism-based; conditions: mouse, in vivo
Summary of the method: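 Male Swiss-Webster mice (20–25 g); single i.p. dose of compound suspended in sterile 0.9% saline. Acute lethality scored over 24 h; LD₅₀ with limits at p ≤ 0.05 from three doses on 15 mice.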

[22] = as §6; conditions: in the assay text read “0.48 mmol/kg” for “0.13 mmol/kg”; summary of the method: as §7
[23] = as §5; format: tissue-based; remark: listed apart in the source
Summary of the method: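 Fed male Sprague-Dawley rats (160–200 g) received a single ip saline-suspended reagent dose, then ethanol 2 g/kg ip (40% w/v in saline) 22–24 h afterwards. Liver excised when blood ethanol neared zero, homogenized on ice, centrifuged. Activity = initial rate with ethanol and NAD⁺ minus rate in control assay containing 10 mM pyrazole, expressed per mg protein. Two rats per experiment.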

Rate constant [1] [M⁻¹ s⁻¹] | Rate constant [2] [M⁻¹ s⁻¹] | Rate constant [3] [M⁻¹ s⁻¹] | Rate constant [4] [M⁻¹ s⁻¹] | Rate constant [5] [M⁻¹ s⁻¹] | Rate constant [6] [M⁻¹ s⁻¹] | Rate constant [7] [M⁻¹ s⁻¹] | Rate constant [8] [M⁻¹ s⁻¹] | SMILES | Rate constant [10] [M⁻¹ s⁻¹] | further results
1.15 | 2.88 | 0.383 | 0.283 | 5.33 | 0.433 | 0.183 | 4.83 | O=C(CBr)Nc1ccc(Oc2ccc(C(=O)O)cc2)cc1 |  | 
 |  |  |  |  |  |  |  | NC(=O)CCCc1ccc(NC(=O)CCl)cc1 | 0.0267 | Rate constant [9]: 0.0417 M⁻¹ s⁻¹
0.317 | 0.717 | 0.0167 | 0.0533 | 2 | 2.33 |  | 5.33 | O=C(O)CCCCCCCCCCCNC(=O)CBr |  | 
0.483 | 0.717 | 0.417 | 0.4 | 2.33 | 0.833 | 0.105 | 58.3 | O=C(CBr)Nc1ccc(-c2ccc(C(=O)O)cc2)cc1 |  | 
 |  |  |  |  |  |  |  | CS(=O)(=O)OCC(=O)Nc1ccc(CCCC(N)=O)cc1 | 0.217 | inhibition [11]: 38%; LD50 [16]: > 480 µmol/kg; Rate constant [9]: 0.4 M⁻¹ s⁻¹; inhibition [22]: 43%; inhibition [23]: 35%; inhibition in vivo at 130 µmol/kg [18]: 15%; inhibition in vivo at 130 µmol/kg [20]: 70%; LD50 [21]: > 480 µmol/kg

SMILES | Rate constant [1] [M⁻¹ s⁻¹] | Rate constant [2] [M⁻¹ s⁻¹] | Rate constant [3] [M⁻¹ s⁻¹] | Rate constant [4] [M⁻¹ s⁻¹] | Rate constant [5] [M⁻¹ s⁻¹] | Rate constant [6] [M⁻¹ s⁻¹] | Rate constant [7] [M⁻¹ s⁻¹] | Rate constant [8] [M⁻¹ s⁻¹] | Rate constant [10] [M⁻¹ s⁻¹] | further results
O=C(O)CBr | 0.217 | 0.163 | 0.0133 | 0.0015 | 0.138 | 0.0133 |  |  |  | 
NC(=O)CCCc1ccc(NC(=O)CBr)cc1 | 0.583 | 0.6 | 1.17 |  |  | 0.09 | 1 |  | 2.67 | inhibition [11]: 21%; inhibition [12]: 21%; Rate constant [13]: 3.17 M⁻¹ s⁻¹; inhibition in vivo at 130 µmol/kg [14]: 20%; Rate constant [15]: 0.667 M⁻¹ s⁻¹; LD50 [16]: 130 µmol/kg; Rate constant [17]: 2.67 M⁻¹ s⁻¹; inhibition in vivo at 130 µmol/kg [18]: 26%; Rate constant [19]: 5.33 M⁻¹ s⁻¹; inhibition in vivo at 130 µmol/kg [20]: 58%; LD50 [21]: 210 µmol/kg
